Measurements published in paper PMC4709821 (ACS Infectious Diseases, 2015).
Values after ≈ are worked out from the molar mass of the structure shown.

Tests used:
[1] = test system: Rlm1-lacZ reporter of CWIP activity; test: Rlm1-lacZ cell wall integrity pathway; type: cell-based, S. cerevisiae; conditions: exposure of cells harboring the reporter plasmid
How it was run: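 S. cerevisiae CRY2 (W303 background) carried a plasmid with lacZ driven by two consensus Rlm1 binding sites. Cells were grown overnight in SC lacking uracil at 30 °C, diluted to 0.1 OD600 in YPD and grown to 0.4. They were dispensed at 0.05 OD600, and test compound was pinned in. Plates stood 4 h at room temperature before Gal-Screen luminescence read-out against solvent wells. Values are the mean of three replicates.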

Mpk1 phosphorylation = test: Western blot of Mpk1 phosphorylation in C. neoformans; type: cell-based; conditions: exponential phase cells, MPK1-FLAG strain
C. neoformans [2] = test: Alamar blue viability assay with and without 1 M sorbitol; type: cell-based, Cryptococcus neoformans
How it was run: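 C. neoformans was grown overnight in YPD at 30 °C and seeded at 1.5 × 10^4 cells/mL into a dilution series of test compound, in synthetic complete medium with or without 1 M sorbitol. Plates ran 24 h at 37 °C, then Alamar blue (1:10) was added for 2 h at 37 °C. Fluorescence (Ex 544/Em 590) was compared to DMSO wells, and IC50 was obtained by curve fitting.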

C. neoformans H99 cells = test: Checkerboard assay of interaction with caspofungin; type: cell-based, Cryptococcus neoformans
HEK293 cells = test: Mammalian cell cytotoxicity; type: cell-based, human; conditions: higher concentrations not tested
[3] = Stability in human plasma; type: in vitro ADME; conditions: after 5 h of incubation
[4] = Stability in mouse plasma; type: in vitro ADME; conditions: after 5 h of incubation
[5] = test system: protein kinase C 1 (Pkc1); test: Cellular protein kinase C activity; type: biochemical, C. neoformans; conditions: cell lysates
How it was run: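 Cells were grown overnight in YPD at 30 °C, washed three times in DPBS, adjusted to 1 × 10^7 cells/mL and lysed with glass beads in kit extraction buffer. Equal total protein plus a dilution series of test compound went into each reaction with a fluorescent Pkc1-specific substrate for 30 min. Products were separated on agarose gel, quantified by densitometry and expressed as % of DMSO reactions. Staurosporine served as reference inhibitor.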

[6] = test system: C. neoformans strain CM108; test: MIC at 30 and 37 °C with strain CM108; type: cell-based; conditions: Cryptococcus neoformans
How it was run: (§1)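 MIC was determined by the CLSI-approved method, read at a 72 h end point. Congenic CM108 and mpk1Δ strains came from the Fungal Genetics Stock Center. CM108 was tested at 30 and 37 °C and mpk1Δ at 30 °C.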

C. neoformans mpk1Δ = test: MIC against the congenic mpk1Δ strain; type: cell-based, Cryptococcus neoformans; conditions: 30 °C
How it was run: as §1

C. neoformans [7] = conditions: cited from earlier work

## O=S(=O)(O)c1cc(Nc2nc(Nc3ccccc3)nc(N(CCO)CCO)n2)ccc1/C=C/c1ccc(Nc2nc(Nc3ccccc3)nc(N(CCO)CCO)n2)cc1S(=O)(=O)O [Calcofluor white]
[1]
  increase in β-galactosidase activity: 5 fold
Mpk1 phosphorylation
  Mpk1 phosphorylation caused by the agent alone: induced phosphorylation of Mpk1

## Cc1ccc(C(C)C)c(OCCn2c(S)nc3ccccc32)c1 [Compound 1, 1-(2-(2-isopropyl-5-methylphenoxy)ethyl)-1H-benzo[d]imidazole-2(3H)-thione]
C. neoformans [2]
  sorbitol suppression of anticryptococcal activity: sorbitol-suppressable
C. neoformans H99 cells; combination of 1 with caspofungin, 1 at 2-fold below its MIC
  fractional inhibitory concentration index (FICI): 0.625
C. neoformans H99 cells; subinhibitory concentrations of 1
  reduction of the concentration of caspofungin needed to inhibit C. neoformans: 8 fold
HEK293 cells
  concentration up to which nontoxic: ≥ 80 µM
[3]
  remaining intact in plasma: 100%
[4]
  remaining intact in plasma: 100%
[5]; concentrations as high as 10-fold above its MIC
  protein kinase C activity as percentage of DMSO-treated samples: 91 ± 3%
[6]; CM108, 30 °C
  MIC: 16 mg/L (≈ 49 µM)
[6]; CM108, 37 °C
  MIC: 8 mg/L (≈ 24.5 µM)
C. neoformans mpk1Δ
  activity against strain from which MPK1 has been deleted: active

## CCN(CC)CCOc1ccc(C(=C(Cl)c2ccccc2)c2ccccc2)cc1 [clomiphene]
C. neoformans [7]; positive control of the screen
  AK signal / cell lysis: strong AK signal

## OC(Cn1cncn1)(Cn1cncn1)c1ccc(F)cc1F [fluconazole]
C. neoformans [7]
  AK activity compared to solvent controls: no increase

## CN[C@@H]1C[C@H]2O[C@@](C)([C@@H]1OC)n1c3ccccc3c3c4c(c5c6ccccc6n2c5c31)C(=O)NC4 [staurosporine, reference compound]
[5]; data not shown
  reduction in Pkc1 activity: 25%
